# Screens: PubChem, several laboratories
# A selection: hits, their analogues and other compounds. The true share with any hit is near 12%.
# Lmaj promast: Leishmania major promastigote growth inhibition, primary screen | Leishmania major promastigotes, resazurin fluorescence viability | inhibition, % at 10 µM | actives 9% (n = 200,000); in the data active = inhibition above about 50%;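 note: promastigotes grown with compound for 44 hours at 28 °C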
# ABCG2 inh: ABCG2 efflux pump inhibitors, primary screen, multiplex with ABCB1, IgMXP3 cells, flow cytometry | Broad substrate specificity ATP-binding cassette transporter ABCG2 (Homo sapiens), Q9UNQ0 | JC-1 efflux | inhibition, % at 6.6 µM | actives 0.1% (n = 190,000);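 active = inhibition above 80%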;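 note: 0% = DMSO and 100% = nicardipine control wells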
# Target sequence (Q9UNQ0 whole entry, looked up): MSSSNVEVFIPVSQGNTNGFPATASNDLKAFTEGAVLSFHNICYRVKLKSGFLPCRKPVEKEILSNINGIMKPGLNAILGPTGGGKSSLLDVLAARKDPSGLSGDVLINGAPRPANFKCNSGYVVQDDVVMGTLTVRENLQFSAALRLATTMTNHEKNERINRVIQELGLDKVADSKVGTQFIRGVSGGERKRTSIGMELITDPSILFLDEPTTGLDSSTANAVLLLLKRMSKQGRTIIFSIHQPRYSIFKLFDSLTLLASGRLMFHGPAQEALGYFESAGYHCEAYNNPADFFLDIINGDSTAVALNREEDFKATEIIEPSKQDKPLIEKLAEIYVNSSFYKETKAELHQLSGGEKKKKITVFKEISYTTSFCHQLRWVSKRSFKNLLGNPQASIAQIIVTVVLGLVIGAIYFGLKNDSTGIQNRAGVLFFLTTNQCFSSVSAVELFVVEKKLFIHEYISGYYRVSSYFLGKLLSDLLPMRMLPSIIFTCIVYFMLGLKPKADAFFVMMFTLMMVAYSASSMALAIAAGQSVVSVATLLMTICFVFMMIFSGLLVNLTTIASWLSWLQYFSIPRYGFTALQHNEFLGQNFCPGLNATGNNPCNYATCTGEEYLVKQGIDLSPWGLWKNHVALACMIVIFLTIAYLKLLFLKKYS
#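 System: two drug-resistant human cell lines, ABCG2 and ABCB1; controls: nicardipine high and DMSO low controls; times: 10 min exposure at 25 °C with rotation, no wash; detection: flow cytometry of retained JC-1 fluorescence; read-out basis: percent efflux inhibition, scaled nicardipine 100% to DMSO 0%; doses: one concentration, 6.6 µM final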
# WT yeast gro inh: growth inhibition of WT strain, primary screen, mitochondrial fusion inhibitor project, WT and mutant strains, chemical genetic; mitochondrial fusion phenotypic screen; inhibition, % at 10 µM; actives 2.1% (n = 190,000); in the data active = inhibition above about 58%; tested in S. cerevisiae
# RAM inhibit: inhibitors of the yeast RAM network, primary screen, dse1pr::URA3 reporter, 5-FOA selection; AID 868, 2007; S. cerevisiae dse1pr::URA3 reporter, 5-FOA growth OD615, 2 d; analog-sensitive cbk1-as2 kinase mutant strain; inhibition, % at 50 µM; actives 1.8% (n = 190,000);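 active = inhibition above a set limit, 3 SD over mean compound inhibition, cut at about 8.4% in these data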;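 note: 0% = DMSO-only wells with no growth and 100% = 10 µM 1-NA-PP1 full growth; inhibition rescues growth on 5-FOA so higher OD means more RAM inhibition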
# ABCB1 inh: ABCB1 efflux pump inhibitors, primary screen, cell-based, multiplex, flow cytometry, ABCG2 counter-screen; CCRF-Adr cells, JC-1 efflux; actives 0.067% (n = 190,000); AID 1326, 2008; inhibition, % at 6.6 µM; in the data active = inhibition above about 40%;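 note: 0% = vehicle and 100% = reference inhibitor; higher value means more JC-1 retained so stronger ABCB1 efflux block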
# * hit, by the source's call; . = no result given.
SMILES,Lmaj promast,ABCG2 inh,WT yeast gro inh,RAM inhibit,ABCB1 inh
OCC1(CCCc2ccccc2)CCN(Cc2cnc(N3CCOCC3)s2)CC1,79*,0,3,-1,0
Cc1ccccc1NC(=O)C(=Cc1ccc(C(=O)O)cc1)C(=O)Nc1ccccc1C,23,0,-12,11*,0
CCN1C(=O)C2(Nc3ccccc3-c3nc4ccccc4n32)c2cc(OC)ccc21 (stereo not given),49,16,0,3,53*
Cc1ccc2c(C)nc(Nc3nc(CSc4nc5ccccc5[nH]4)cc(=O)[nH]3)nc2c1,100*,4,10,0,0
Oc1ccc(N2CCN(Cc3ccc(OCCCN4CCCCC4)cc3)CC2)cc1,48,9,-13,1,1
Cc1cc(N2CCN(c3nc(-c4ccccc4)cs3)CC2)c2ccccc2n1,12,6,70*,0,1
CCc1cc(C(=O)Cc2ccc(F)cc2)c(O)cc1O,2,10,32,-2,0
Cc1onc(-c2c(Cl)cccc2Cl)c1C(=O)c1c[nH]c(C(=O)NCC2CCCO2)c1 (stereo not given),4,1,-8,3,0
CCOC(=O)C1(Cc2ccccc2Cl)CCN(C(=O)c2cnccn2)CC1,-1,5,-7,-1,1
NC(CC(=O)O)c1ccc(Br)cc1 (stereo not given),-7,1,12,2,0
CN1CCN(c2ccc(Cl)cc2NC(=O)/C=C/c2ccc(F)cc2)CC1,94*,9,83*,3,4
Cc1nc2cc(-c3cccc(F)c3)nn2c(C)c1CCC(=O)NC(C)c1ccc2c(c1)OCCO2 (stereo not given),97*,22,1,1,1
CC1CCCN(c2nc3ccccc3nc2C(C#N)C(=O)OC2CCCCC2)C1 (stereo not given),61*,9,46,2,1
Cc1ccc(S(=O)(=O)Nc2ccccn2)cc1[N+](=O)[O-],0,1,1,3,1
CCOC(=O)c1ccc(NC(=O)CSc2nnc(NC(=O)c3ccc(S(=O)(=O)N4CCOCC4)cc3)s2)cc1,91*,-2,2,8,-2
CCn1ccnc1CN1CCN(CCC(C)C)C(CCO)C1 (stereo not given),-3,1,-11,0,0
Cc1ccc(NC(=O)CN2C(=O)S/C(=C\C(=O)Nc3ccc(Cl)cc3)C2=O)cc1,63*,-14,11,2,-1
Cc1cccc(NC(=O)CSc2nnc(-c3ccco3)c(-c3ccco3)n2)c1,68*,-2,3,2,-1
COc1ccc(Cl)cc1S(=O)(=O)N1CCCC1,2,1,-1,1,0
O=C(CSc1nc(Cc2ccccc2)nc2ccccc12)Nc1nc2c(s1)CCCC2,-6,-1,42,1,0
CC1CCCC(NC(=S)NC(=O)c2cncc(Br)c2)C1C (stereo not given),46,7,62*,2,0
O=[N+]([O-])c1ccc(Sc2nc3ccccc3o2)c([N+](=O)[O-])c1,19,28,75,-1,1
O=C(CN1C(=O)NC(Cc2c[nH]c3ccccc23)C1=O)Nc1cccc(S(=O)(=O)N2CCCC2)c1 (stereo not given),5,1,-2,3,-1
Cc1oc(-c2cccc(F)c2)nc1CN(Cc1ccccc1)C[C@@H]1CCC(=O)N1,59*,2,35,0,2
Clc1ccc(-n2cc(COCc3ccccc3)nn2)cc1,-6,4,6,0,1
SMILES,Lmaj promast,ABCG2 inh,WT yeast gro inh,RAM inhibit,ABCB1 inh
CCCC(=O)NCc1ccncc1,-7,-1,-21,0,0
COc1ccc2c(c1)-c1c(ssc1=S)C(C)(C)N2S(=O)(=O)c1ccc(C)cc1,92*,0,41,5,0
Cc1cc(C)c2nc(C(F)(F)F)nc(N3CC(C)OC(C)C3)c2c1 (stereo not given),10,8,77*,4,1
CCCSc1nnc(CSc2nc(C)cc(C)n2)n1C,-3,3,-6,2,1
O=C(COc1ccc(Br)cc1)N/N=C1/SCC(=O)N1Cc1ccccc1,-4,7,9,0,0
COc1ccc(C(=O)N2N=C3CC(C)(C)OCC3C2c2ccccc2)cc1 (stereo not given),22,-1,-5,-1,0
CCN1CCN(C(=S)NCc2ccc(C)cc2)CC1,83*,0,4,1,0
CCCCCCCC[n+]1cccc2c3ccccc3ccc21,101*,0,80*,1,0
Cc1noc(NS(=O)(=O)c2ccc(NC(=O)CSc3nnc4c(n3)[nH]c3ccccc34)cc2)c1C,57*,-12,-6,8,-2
Cc1ccccc1CC1(CO)CCCN(Cc2nc(-c3cccs3)oc2C)C1 (stereo not given),55*,0,31,1,-2
Cc1nn(Cc2ccccc2)c2c1C(c1cccc(Cl)c1)C(C#N)=C(N)O2 (stereo not given),27,4,14,0,1
CCOC(=O)c1nc(NCc2ccccc2C)c2ccccc2n1,65*,4,4,2,1
CCOC(=O)C1(CCOc2ccccc2)CCN(Cc2ccc3nonc3c2)CC1,92*,13,62*,1,2
COc1ccc(OCC(O)CN2CCCCC2)cc1 (stereo not given),8,1,2,0,0
COC(=O)c1ccccc1NC(=O)CCCn1nc([N+](=O)[O-])c(Br)c1C,4,10,22,1,2
CCOc1cc2nc(-c3ccc(OC)c(OC)c3)nc(NCCCN3CCOCC3)c2cc1OC,54*,3,-9,2,1
CN(/N=C/c1cccnc1)c1cnc2ccccc2n1,9,3,-3,3,1
c1ccc(-c2oc3ncnc(NCCCN4CCOCC4)c3c2-c2ccccc2)cc1,100*,11,-6,2,3
CCn1c(C)nc2cc(C(=O)NNC(=S)Nc3ccc(OC)cc3)ccc21,-1,-3,10,1,-1
OCCC1CN(Cc2cc3c(cc2Cl)OCO3)CCN1C1CCCCC1 (stereo not given),48,3,4,-1,1
CCN1CCCC1CNC(=O)C(=O)Nc1cccc(OC)c1 (stereo not given),53*,6,8,0,.
C(=N\Nc1nc(N2CCCCC2)nc(N2CCCCC2)n1)/c1c[nH]c2ccccc12,32,0,63*,0,0
